Reference: ChEMBL document CHEMBL3817843, “Understanding Oxadiazolothiazinone Biological Properties: Negative Inotropic Activity versus Cytochrome P450-Mediated Metabolism” (J Med Chem, 2016)
Calls of active or inactive are those of the source. No cut-off for these calls is given here.

Tests used:
Left cardiac atrium [1] = experiment: Negative inotropic activity against potassium depolarized guinea pig left atrium assessed as decrease in diltiazem EC50 at 10^-8 M preincubated for 30 mins followed by diltiazem addition relative to control; format: functional, Cavia porcellus
Summary of the method: (§1)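 Isolated guinea pig left atria, electrically driven at 1 Hz. The pretreatment agent (0.01 μM) was added to the bath 30 min before the L-type calcium channel blocker. Blocker concentration–response curves were then run to obtain the negative inotropic EC50, which was compared with the EC50 for the blocker alone. Data were compared by Student's t test.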

Cytochrome P450 2C19 = Cytochrome P450 2C19 (Homo sapiens, UniProt P33261); experiment: Inhibition of CYP2C19 in human liver microsomes using (S)-mephenytoin as substrate after 40 mins by LC-MS analysis
Chain of Cytochrome P450 2C19 (P33261 whole entry): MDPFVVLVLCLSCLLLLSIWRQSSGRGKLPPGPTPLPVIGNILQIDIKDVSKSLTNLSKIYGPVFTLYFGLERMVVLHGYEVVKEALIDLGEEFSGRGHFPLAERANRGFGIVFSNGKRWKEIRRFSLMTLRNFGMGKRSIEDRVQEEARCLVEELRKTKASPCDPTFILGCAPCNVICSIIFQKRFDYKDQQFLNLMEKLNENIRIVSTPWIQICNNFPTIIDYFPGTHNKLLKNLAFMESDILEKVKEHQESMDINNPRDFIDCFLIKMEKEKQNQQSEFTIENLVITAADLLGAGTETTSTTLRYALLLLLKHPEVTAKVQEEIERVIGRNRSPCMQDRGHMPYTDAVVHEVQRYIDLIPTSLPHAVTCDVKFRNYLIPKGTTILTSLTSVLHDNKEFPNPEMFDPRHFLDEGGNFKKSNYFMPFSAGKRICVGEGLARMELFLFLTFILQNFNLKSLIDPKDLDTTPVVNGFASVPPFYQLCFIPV

Cytochrome P450 3A4 [2] = molecular target: T1, Cytochrome P450 3A4 (Homo sapiens, UniProt P08684); experiment: Inhibition of CYP3A4 in human liver microsomes using testosterone as substrate after 5 mins by LC-MS analysis
T1 sequence (P08684 whole entry): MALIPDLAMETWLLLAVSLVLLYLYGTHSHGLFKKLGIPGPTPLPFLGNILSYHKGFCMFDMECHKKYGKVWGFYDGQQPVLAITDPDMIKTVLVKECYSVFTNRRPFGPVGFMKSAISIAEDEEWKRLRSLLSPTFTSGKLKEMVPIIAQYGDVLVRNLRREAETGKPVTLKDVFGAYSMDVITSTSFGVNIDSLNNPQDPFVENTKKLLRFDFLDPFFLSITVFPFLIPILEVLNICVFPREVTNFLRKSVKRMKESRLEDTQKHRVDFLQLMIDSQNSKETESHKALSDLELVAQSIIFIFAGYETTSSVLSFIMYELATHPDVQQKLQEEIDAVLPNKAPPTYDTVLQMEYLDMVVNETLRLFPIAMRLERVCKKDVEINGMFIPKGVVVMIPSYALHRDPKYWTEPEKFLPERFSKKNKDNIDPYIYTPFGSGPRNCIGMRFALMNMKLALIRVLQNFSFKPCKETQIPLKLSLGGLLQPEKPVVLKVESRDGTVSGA

Left cardiac atrium [3] = experiment: Potentiation of verapamil-induced negative inotropic activity in potassium depolarized guinea pig left atrium assessed as reduction in developed tension at 10^-8 M preincubated for 30 mins followed by verapamil addition; format: functional; details: Cavia porcellus
Summary of the method: (§2)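 Guinea pig left atria driven at 1 Hz. Pretreated with compound at 0.01 μM, added 30 min before diltiazem, verapamil or nifedipine. Blocker concentration−response curves analysed by probit (Litchfield and Wilcoxon), n = 6−7. Data given as mean ±, Student's t test.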

Aorta [4] = experiment: Vasorelaxant activity in potassium depolarized guinea pig aorta assessed as inhibition of calcium-induced contraction at 10^-6 M preincubated for 30 mins followed by 0.5 uM nifedipine addition; format: functional, Cavia porcellus; parameters: scale not given: the % may be the effect or the level left
Summary of the method: (§3)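 K+-depolarized (80 mM) guinea pig aortic strips contracted with calcium. Compound at 1 μM added 30 min before diltiazem, verapamil or nifedipine. Response expressed as percent change from control. Data given as mean ±, Student's t test.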

Cytochrome P450 3A4 [5] = molecular target: T1, Cytochrome P450 3A4; experiment: Inhibition of CYP3A4 in human liver microsomes using midazolam as substrate after 4 mins by LC-MS analysis
Aorta [6] = experiment: Vasorelaxant activity in potassium depolarized guinea pig aorta assessed as inhibition of calcium-induced contraction at 10^-6 M preincubated for 30 mins followed by 50 uM diltiazem addition; format: functional, Cavia porcellus; parameters: scale not given: the % may be the effect or the level left; summary of the method: as §3
Aorta [7] = experiment: Vasorelaxant activity in potassium depolarized guinea pig aorta assessed as relaxation of calcium-induced contraction at 10^-6 M after 30 mins; format: functional, tissue-based; details: Cavia porcellus
Summary of the method: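 Guinea pig aortic strips depolarized with K+ (80 mM). Calcium-induced contraction measured; inhibition expressed as percent change from control, n = 3−5.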

Left cardiac atrium [8] = experiment: Potentiation of nifedipine-induced negative inotropic activity in potassium depolarized guinea pig left atrium assessed as reduction in developed tension at 10^-8 M preincubated for 30 mins followed by nifedipine addition; format: functional; details: Cavia porcellus; summary of the method: as §2
Left cardiac atrium [9] = experiment: Negative inotropic activity against potassium depolarized guinea pig left atrium assessed as decrease in nifedipine EC50 at 10^-8 M preincubated for 30 mins followed by nifedipine addition relative to control; format: functional, Cavia porcellus; summary of the method: as §1
Left cardiac atrium [10] = experiment: Negative inotropic activity in potassium depolarized guinea pig left atrium assessed as reduction in developed tension at 10^-8 M preincubated for 30 mins followed by 5 uM diltiazem addition; format: functional, Cavia porcellus; parameters: scale not given: the % may be the effect or the level left
Aorta [11] = experiment: Inhibition of verapamil-induced vasorelaxant activity in potassium depolarized guinea pig aorta assessed as relaxation of calcium-induced contraction at 10^-6 M preincubated for 30 mins followed by verapamil addition; format: functional, tissue-based; details: Cavia porcellus; summary of the method: as §3
Left cardiac atrium [12] = experiment: Potentiation of diltiazem-induced negative inotropic activity in potassium depolarized guinea pig left atrium assessed as reduction in developed tension at 10^-8 M preincubated for 30 mins followed by diltiazem addition; format: functional; details: Cavia porcellus; summary of the method: as §2
Aorta [13] = experiment: Inhibition of nifedipine-induced vasorelaxant activity in potassium depolarized guinea pig aorta assessed as relaxation of calcium-induced contraction at 10^-8 M preincubated for 30 mins followed by nifedipine addition; format: functional, tissue-based; details: Cavia porcellus
[14] = Half life in human liver microsomes assessed as CYP-mediated compound degradation at 1 uM by LC-MS analysis
Rattus norvegicus = organism: Rattus norvegicus; experiment: Displacement of [3H]Isradipine from LTCC DHP site in Sprague-Dawley rat cardiomyocytes at 100 uM after 20 mins by liquid scintillation counting analysis; format: cell-based
Summary of the method: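 Rat cardiomyocytes pooled from at least three animals, stored frozen at −80 °C, 0.15−0.2 mg protein/tube. Incubated in 50 mmol/L Tris-HCl with 1.2 mmol/L MgCl2, pH 7.4, at 37 °C for 20 min with 0.1 nM (+)-[3H]isradipine and unlabeled compound (1 nM to 0.1 mM). Nonspecific binding defined with 0.1 mM isradipine. Filtered through PEI-presoaked GF/B filters; scintillation counting; duplicates.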

Cytochrome P450 2C9 = Cytochrome P450 2C9 (Homo sapiens, UniProt P11712); experiment: Inhibition of CYP2C9 in human liver microsomes using tolbutamide as substrate after 20 mins by LC-MS analysis
Chain of Cytochrome P450 2C9 (P11712 whole entry): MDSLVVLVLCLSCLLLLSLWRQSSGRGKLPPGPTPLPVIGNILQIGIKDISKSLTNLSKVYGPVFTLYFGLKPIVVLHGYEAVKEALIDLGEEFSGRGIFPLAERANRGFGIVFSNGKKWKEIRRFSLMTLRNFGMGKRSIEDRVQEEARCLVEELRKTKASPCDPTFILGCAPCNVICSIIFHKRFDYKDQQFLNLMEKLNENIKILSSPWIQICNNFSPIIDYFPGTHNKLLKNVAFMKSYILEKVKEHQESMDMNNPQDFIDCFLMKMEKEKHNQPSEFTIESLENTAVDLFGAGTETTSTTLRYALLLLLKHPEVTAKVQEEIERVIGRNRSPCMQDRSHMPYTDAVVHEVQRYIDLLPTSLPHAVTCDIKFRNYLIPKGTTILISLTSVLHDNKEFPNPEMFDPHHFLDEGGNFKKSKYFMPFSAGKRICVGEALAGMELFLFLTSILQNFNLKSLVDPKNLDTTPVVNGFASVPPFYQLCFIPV

Aorta [15] = experiment: Vasorelaxant activity in potassium depolarized guinea pig aorta assessed as inhibition of calcium-induced contraction at 10^-8 M preincubated for 30 mins followed by 0.5 uM nifedipine addition; format: functional, Cavia porcellus; parameters: scale not given: the % may be the effect or the level left
Aorta [16] = experiment: Inhibition of diltiazem-induced vasorelaxant activity in potassium depolarized guinea pig aorta assessed as relaxation of calcium-induced contraction at 10^-6 M preincubated for 30 mins followed by diltiazem addition; format: functional, tissue-based; details: Cavia porcellus; summary of the method: as §3
Aorta [17] = experiment: Vasorelaxant activity in potassium depolarized guinea pig aorta assessed as IC50 for diltiazem at 10^-8 M preincubated for 30 mins followed diltiazem addition; format: functional, tissue-based; details: Cavia porcellus
Aorta [18] = experiment: Inhibition of verapamil-induced vasorelaxant activity in potassium depolarized guinea pig aorta assessed as relaxation of calcium-induced contraction at 10^-8 M preincubated for 30 mins followed by verapamil addition; format: functional, tissue-based; details: Cavia porcellus
Left cardiac atrium [19] = experiment: Negative inotropic activity in potassium depolarized guinea pig left atrium assessed as reduction in developed tension at 10^-8 M after 30 mins; format: functional; details: Cavia porcellus
Cytochrome P450 1A2 = molecular target: T2, Cytochrome P450 1A2 (Homo sapiens, UniProt P05177); experiment: Inhibition of CYP1A2 in human liver microsomes using phenacetin as substrate after 30 mins by LC-MS analysis
T2 sequence (P05177 whole entry): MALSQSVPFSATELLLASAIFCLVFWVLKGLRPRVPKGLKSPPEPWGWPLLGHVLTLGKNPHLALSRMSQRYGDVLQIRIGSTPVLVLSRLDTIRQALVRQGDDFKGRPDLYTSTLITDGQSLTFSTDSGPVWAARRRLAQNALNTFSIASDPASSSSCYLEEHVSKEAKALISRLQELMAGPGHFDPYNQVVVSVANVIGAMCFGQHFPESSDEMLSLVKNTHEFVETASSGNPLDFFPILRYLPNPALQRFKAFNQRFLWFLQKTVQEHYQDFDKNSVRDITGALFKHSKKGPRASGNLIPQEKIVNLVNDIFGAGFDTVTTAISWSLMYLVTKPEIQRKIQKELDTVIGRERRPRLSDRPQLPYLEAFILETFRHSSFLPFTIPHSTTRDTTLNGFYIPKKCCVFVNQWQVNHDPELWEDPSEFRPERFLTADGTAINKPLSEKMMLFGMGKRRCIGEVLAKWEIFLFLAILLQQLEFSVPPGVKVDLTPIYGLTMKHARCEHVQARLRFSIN

Left cardiac atrium [20] = experiment: Negative inotropic activity in potassium depolarized guinea pig left atrium assessed as EC50 for nifedipine at 10^-8 M preincubated for 30 mins followed by nifedipine addition; format: functional; details: Cavia porcellus; summary of the method: as §2

Q: Which results are given for `CCOC1(c2ccc(Br)cc2)SC=C(C)n2c1noc2=O` (centres undefined)?
A: fold change (FC) (Left cardiac atrium [1]): 3.3; IC50 (Cytochrome P450 2C19): 1800 nM; IC50 (Cytochrome P450 3A4 [2]): 19200 nM; Activity (Left cardiac atrium [3]): Active; Activity (Aorta [4]): 11%; IC50 (Cytochrome P450 3A4 [5]): > 20000 nM; Activity (Aorta [6]): 18%; inhibition (Aorta [7]): inactive; Activity (Left cardiac atrium [8]): Active; fold change (FC) (Left cardiac atrium [9]): 11.8; Activity (Left cardiac atrium [10]): 92%; inhibition (Aorta [11]): Active; Activity (Left cardiac atrium [12]): Active; inhibition (Aorta [13]): Active; half-life at 1 µM [14]: 53 min; inhibition (Rattus norvegicus): 40%; IC50 (Cytochrome P450 2C9): 18400 nM; Activity (Aorta [15]): 10%; inhibition (Aorta [16]): Active; IC50 (Aorta [17]): 470 nM; inhibition (Aorta [18]): Active; Activity (Left cardiac atrium [19]): inactive; IC50 (Cytochrome P450 1A2): 2900 nM; EC50 (Left cardiac atrium [20]): 22 nM
